A selection: hits, their analogues and other compounds. The true share with any hit is near 0.72%.
mIAP block: mouse IAP inhibition; purified mouse IAP, CDP-Star luminescence, 30 min; 330,000 compounds, 0.2% hits; inhibition, % at 10 µM;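 active means inhibition of at least 40% at 10 µM in the primary screen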;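 further: plate controls were DMSO with enzyme for no effect and no enzyme wells for full effect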
hIAP inh: blocks human intestinal alkaline phosphatase | AID 2544 | 330,000 compounds, 0.12% hits | purified IAP, CDP-Star luminescence, 30 min | P09923 | inhibition, % at 10 µM;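 active means inhibition reaching a set limit with compound at 10 µM in the primary screen, cut at about 35% in these data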;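 further: plate controls were DMSO wells with enzyme for no effect and no-enzyme buffer wells for full effect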
Target sequence (P09923 whole entry, looked up): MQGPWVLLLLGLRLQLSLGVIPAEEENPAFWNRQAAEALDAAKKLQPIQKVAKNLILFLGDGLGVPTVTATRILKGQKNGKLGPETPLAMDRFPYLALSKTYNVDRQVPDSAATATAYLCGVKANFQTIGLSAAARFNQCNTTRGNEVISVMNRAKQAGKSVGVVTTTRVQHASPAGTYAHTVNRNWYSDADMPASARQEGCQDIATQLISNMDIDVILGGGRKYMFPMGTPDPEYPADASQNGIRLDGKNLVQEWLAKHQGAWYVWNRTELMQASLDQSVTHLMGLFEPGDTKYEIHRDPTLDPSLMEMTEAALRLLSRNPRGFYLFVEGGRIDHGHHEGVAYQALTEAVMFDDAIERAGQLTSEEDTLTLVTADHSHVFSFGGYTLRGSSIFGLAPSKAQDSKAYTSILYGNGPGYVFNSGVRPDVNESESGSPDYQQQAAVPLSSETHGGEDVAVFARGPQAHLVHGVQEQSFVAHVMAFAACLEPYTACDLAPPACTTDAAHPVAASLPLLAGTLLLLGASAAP
bIAP inhibitor: blocks bovine intestinal alkaline phosphatase activity | purified bovine IAP, CDP-star luminescence, 30 min | inhibition, % at 20 µM | 190,000 tested, under 10 active;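 active means over 50% inhibition of intestinal alkaline phosphatase at 20 µM in the single-dose screen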
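Incubation: 30 min reaction at room temperature / Material: purified bovine intestinal alkaline phosphatase (IAP) enzyme / Input: enzyme at 1/65,000,000 dilution / Dosing: 20 µM single dose / Signal: CDP-star luminescence signal / Reagent: CDP-star chemiluminescent phosphatase substrate, 30 µM final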
bIAP activator: intestinal alkaline phosphatase (bovine) activation; 200,000 compounds, 0.17% hits; activation factor at 20 µM; purified bovine IAP, CDP-star luminescence, 30 min; hits give high values; fold of DMSO-control signal, blank-subtracted;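 active means activation factor of 2 or more at 20 µM, a signal rise over negative controls twice the positive control's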
mIAP act: mouse IAP activation | muIAP, CDP-Star luminescence, 30 min; hits give high values; 1 = vehicle-only enzyme signal, 0 = enzyme-free wells | activation factor at 10 µM | 330,000 compounds, 0.24% hits;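 active means activation factor of at least 2 at 20 µM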
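also added = chemiluminescent substrate CDP-Star | test system = mouse IAP enzyme | signal = chemiluminescence readout | compound = DMSO-dissolved test compounds | incubation = 30 min at room temperature | benchmarks = DMSO wells, no-enzyme wells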
hIAP act: increases human intestinal alkaline phosphatase activity; P09923; purified human IAP, CDP-Star luminescence, 30 min; hits give high values; 1 = vehicle-only enzyme, 0 = enzyme-free background; activation factor at 10 µM; 330,000 compounds, 0.16% hits; AID 2524;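 active means activation factor of the enzyme at least 2-fold when tested at 20 µM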
* hit, by the source's call; i = inactive; x = no result shown.

SMILES	mIAP block	hIAP inh	bIAP inhibitor	bIAP activator	mIAP act	hIAP act
C[C@@H](C(=O)Nc1ccc2ccccc2c1)[C@H]1C[C@]1(C)[C@H](NC(=O)c1cccnc1)c1ccccc1	-81	13	18	0.8	1.8	0.87
Cc1ccc(-n2c(-c3ccc(Cl)cc3)n[nH]c2=S)c(C)c1	4	11	x	x	0.96	0.89
Cc1csc(NC(=O)Nc2cccc(Cl)c2)n1	-18	-16	-123	2.2*	1.2	1.2
COc1ccc(NC(=O)CSc2nnc(C)n2C2CC2)cc1S(=O)(=O)N1CCOCC1	-6	12	x	x	1.1	0.88
COc1ccc(OCC(=O)NNC(=O)c2nn(C)c(=O)c3ccccc23)cc1	9	-22	-6	1.1	0.91	1.2
COc1ccc(/C=N/N2C(=O)CSC2=S)cc1Br	22	-13	x	x	0.78	1.1
COc1cccc(-c2nn(-c3ccccc3)cc2C(=O)OCC(=O)Nc2ncc(Cl)cc2Cl)c1	11	13	-97	2*	0.89	0.87
Cc1ccccc1-c1ccc(C(=O)Nc2cccc(F)c2)o1	-1	-3	-246	3.5*	1	1
COc1ccc(N2CCN(C(CNS(=O)(=O)c3ccccc3)c3ccccc3)CC2)cc1 (centres undefined)	2	13	x	x	0.98	0.87
C[C@@H](NC(=O)/C(C#N)=C/c1ccc(O)c(O)c1)c1ccccc1	24	32	x	x	0.76	0.68
C=CCn1c(=O)/c(=C/c2ccc(C)o2)s/c1=C(/C#N)C(=O)c1ccccc1	42*	19	19	0.8	0.58	0.81
Cc1noc(C)c1NC(=O)N(C)C[C@H]1Oc2ccc(NC(=O)NC(C)C)cc2C(=O)N([C@H](C)CO)C[C@H]1C	-22	2	x	x	1.2	0.98
CC(C)NC(=O)N(C)C[C@H]1Oc2ccc(NC(=O)Nc3ccc(C(F)(F)F)cc3)cc2C(=O)N([C@H](C)CO)C[C@@H]1C	-139	-7	x	x	2.4*	1.1
C[C@H](CO)N1C[C@H](C)[C@@H](CN(C)S(C)(=O)=O)Oc2ccc(NC(=O)Nc3ccc(C(F)(F)F)cc3)cc2C1=O	-126	-4	x	x	2.3*	1
O=C(CSc1nc2c(c(=O)n1-c1ccccc1)SCC2)N1CCN(c2ccccc2)CC1	-2	8	2	1	1	0.92
CC(Sc1nnc(-c2ccco2)o1)C(=O)Nc1ccc(OC(F)F)cc1 (centres undefined)	51*	-10	x	x	0.49	1.1
O=C(CNC(=O)c1ccc2c(c1)OCO2)N/N=C/c1cc(Br)ccc1O	8	-52	x	x	0.92	1.5
N#C/C(=C/c1ccc(-c2ccc(S(N)(=O)=O)cc2)o1)C(=O)Nc1ccccc1	28	-5	2	1	0.72	1
COc1ccc(NC(=O)Nc2ccc3c(c2)C(=O)N([C@@H](C)CO)C[C@@H](C)[C@@H](CN(C)S(=O)(=O)c2cccs2)O3)cc1	-214	2	x	x	3.1*	0.98
CCOC(=O)c1ccc(NC(=O)Nc2ccc(F)cc2)cc1	-154	4	22	0.8	2.5*	0.96
COc1cccc(-c2csc(NC(=O)C3CC3)n2)c1	-7	-6	-18	1.2	1.1	1.1
Cc1cccc(-c2noc(CCCC(=O)NC3CCCC3)n2)c1	-2	5	x	x	1	0.95
CCN1/C(=C/c2ccc3cc(C)ccc3[n+]2CC)Sc2cc(C)c(C)cc21	17	32	x	0.3	0.83	0.68
Cc1c(C(=O)Nc2ccccc2[N+](=O)[O-])csc1-c1ccccc1	9	13	-266	3.7*	0.91	0.87
Cc1ccnc(NC(=O)c2ccc(Cl)s2)c1	5	-5	x	x	0.95	1
SMILES	mIAP block	hIAP inh	bIAP inhibitor	bIAP activator	mIAP act	hIAP act
CCOc1ccccc1NC(=O)c1cccc(NC(=O)CC(c2ccccc2)c2ccccc2)c1	-102	4	-6	1.1	2*	0.96
CC(=O)c1ccc(S(=O)(=O)NCCC(=O)OCC(=O)N2CCCC2=O)cc1	7	-17	x	x	0.93	1.2
COc1cc(NC(=O)C(Cc2ccccc2)n2cccc2)cc(OC)c1 (centres undefined)	-109	-19	x	x	2.1*	1.2
O=C(CCC1CCCC1)NNC(=O)c1cccc(Cl)c1	-8	-87	x	x	1.1	1.9
COc1ccc(NC(=O)Nc2cc(C)ccc2OC)cc1	-3	2	11	0.9	1	0.98
Cc1ccn2c(Nc3ccccc3C)c(-c3ccccn3)nc2c1	12	-22	-112	2.1*	0.88	1.2
O=Cc1[nH]c2ccccc2c1N(C(=O)CCl)c1ccc([N+](=O)[O-])cc1	3	35*	x	x	0.97	0.65
COCCCNC(=S)Nc1c(C)cc(C)cc1C	3	15	x	x	0.97	0.85
O=C(Nc1ccc(Cl)cc1)NC1CCCC1Cc1ccco1 (centres undefined)	-178	-16	-10	1.1	2.8*	1.2
FC(F)(F)c1cccc(NC(=S)NNC(=S)Nc2ccc(Cl)cc2)c1	12	6	x	x	0.88	0.94
COc1ccc(NC(=O)C2CCCN(C(=O)c3ccc(Cl)cc3)C2)cc1S(=O)(=O)N(C)C (centres undefined)	-8	13	x	x	1.1	0.87
CCC(C)(C)C(=O)O[C@H]1C[C@@H](C)C=C2C=C[C@H](C)[C@H](CC[C@@H]3C[C@@H](O)CC(=O)O3)[C@H]21	-3	-2	x	x	1	1
O=c1[nH]c(C2CCN(S(=O)(=O)/C=C/c3ccccc3)CC2)nc2c1nnn2Cc1ccccc1	14	0	x	x	0.86	1
O=C1SC(SCc2ccccc2)=N/C1=C\c1ccco1	25	8	21	0.8	0.75	0.92
O=C(N/N=C/c1ccc(-c2ccccc2[N+](=O)[O-])o1)c1cncc(Br)c1	20	-4	-268	3.7*	0.8	1
Cc1ccc(C(NC(=O)NC(C)c2ccccc2)C(Cl)(Cl)Cl)cc1F (centres undefined)	i	13	26	0.7	14*	0.87
COCCOCCn1c(/C=C/c2ccccc2)nc2ccccc21	0	9	6	0.9	1	0.91
COc1ccc(-n2cc(CNCCc3cnc[nH]3)c(-c3cccc(F)c3)n2)cc1	-2	-37	-190	2.9*	1	1.4
S=C(NCc1ccc2[nH]c3c(c2c1)CCCC3)Nc1ccccc1	-123	0	13	0.9	2.2*	1
COc1cc(CNCc2ccccn2)ccc1OCc1ccc(Cl)cc1Cl	-25	-59	-174	2.7*	1.3	1.6
CC(C)(C)OC(=O)CC[C@@H](C(=O)NCCCCCCCCCCC(=O)N1CCN(C(=O)OC(C)(C)C)CC1)n1cc(CCCCCNC(=O)OC(C)(C)C)nn1	-216	0	x	x	3.2*	0.99
COc1ccc(N(C(=O)c2ccn[nH]2)C(C(=O)NC(C)(C)C)c2ccc(F)cc2)cc1 (centres undefined)	-13	0	-201	3*	1.1	1

Assay outcomes: PubChem, Sanford-Burnham Center for Chemical Genomics
